CHO parental Ca = ATP-evoked calcium signal inhibitors, parental CHO, primary screen, counter-screen for OX1R antagonist project, cell-based, fluorescence, Fluo-8 calcium dye | 330,000 tested, 0.63% active | inhibition, % at 5.6 µM | parental CHO-K1, ATP-induced calcium, Fluo-8 fluorescence;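 active means inhibition above that plate's mean sample inhibition plus 3 SD, cut at about 26% in these data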;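 further: 0% = ATP-challenged DMSO wells and 100% = DMSO wells without ATP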
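Test system: untransfected parental CHO cell line. Compound: one dose, 5.6 µM nominal. Detection: intracellular calcium via Fluo-8 no-wash fluorescent dye. Measure: % inhibition. Benchmarks: ATP-challenged DMSO wells low, unchallenged DMSO wells high.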
OX1R antag-1 = OX1R (HCRTR1) antagonists, primary screen, fluorescence, CHO/OX1R cells, Fluo-8 calcium, orexin A | Fluo-8 calcium fluorescence | 330,000 tested, 0.43% active | inhibition, % at 5 µM | Orexin/Hypocretin receptor type 1 (Homo sapiens), O43613;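 active means inhibition above its plate's threshold, mean inhibition of all tested compounds on the plate plus 3 SD, cut at about 37% in these data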;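 further: 0% = orexin A challenge wells and 100% = SB-334867-A antagonist wells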
GPR7 antagonist = GPR7 receptor antagonists, primary screen, cell-based, fluorescence, single concentration | Neuropeptides B/W receptor type 1 (Homo sapiens), P48145 | GPR7-expressing cells, fluorescence antagonist assay | inhibition, % at 4.4 µM | 290,000 tested, 1.1% active | AID 1861, 2009; in the data active means inhibition above about 16%, passing the limit was not always enough;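 further: cells stimulated with the agonist NPW; 0% = agonist with vehicle and 100% = vehicle without agonist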
OX1R antag-2 = antagonists of human orexin 1 receptor (OX1R); OX1R-expressing cells, FRET antagonist read-out; inhibition, % at 6.6 µM; 330,000 tested, 1.8% active; AID 485270, 2010; in the data active means inhibition mostly above about 38%, no sharp cut-off; inactive means mostly below about 40%;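 further: 0% = agonist challenge alone and 100% = reference antagonist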
TAAR1 agonist = human TAAR1 agonists, primary screen, Fluo-8 calcium fluorescence, CHO RD-HGA16 cells | vehicle wells 0%, saturating PEA agonist 100% | AID 624467, 2012 | 360,000 tested, 0.99% active | activation, % at 3 µM;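 active means activation above the mean activation of all test compounds in the run plus 3 SD, cut at about 38% in these data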
Target sequence (Q96RJ0 whole entry, looked up): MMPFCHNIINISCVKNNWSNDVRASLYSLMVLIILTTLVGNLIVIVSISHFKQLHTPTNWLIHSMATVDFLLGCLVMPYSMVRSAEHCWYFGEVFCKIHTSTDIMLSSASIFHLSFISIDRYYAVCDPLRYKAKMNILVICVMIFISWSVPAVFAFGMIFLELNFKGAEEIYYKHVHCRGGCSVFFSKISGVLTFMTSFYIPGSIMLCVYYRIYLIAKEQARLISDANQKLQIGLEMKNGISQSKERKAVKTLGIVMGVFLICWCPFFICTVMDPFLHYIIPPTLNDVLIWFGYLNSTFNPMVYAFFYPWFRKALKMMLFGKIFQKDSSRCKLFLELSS
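Test system: RD-HGA16 (CHO) cells co-expressing Gα16 and hTAAR1; dosing: one-point dosing at 3 µM (nominal); timing: 17-24 h seeding, 75 min 37 °C dye, 30 min RT; signal: kinetic Fluo-8 calcium fluorescence; read-out basis: % activation relative to PEA EC100 response; controls: DMSO and PEA EC100; replicates: n 1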
TAAR1 antagonist = human TAAR1 antagonists, primary screen, Fluo-8 calcium fluorescence, CHO RD-HGA16 cells. Trace amine-associated receptor 1 (Homo sapiens), Q96RJ0. antagonist. inhibition, % at 3 µM. 360,000 tested, 1.5% active;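 active means inhibition above a per-plate cutoff, the mean inhibition of test compounds on that plate plus 3 SD, cut at about 49% in these data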;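 further: 0% = DMSO plus EC80 beta-PEA response and 100% = DMSO alone without agonist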
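System: CHO RD-HGA16 cells bearing hTAAR1. Reagent: EC80 β-phenethylamine stimulus. Schedule: seeding 17-24 h prior, 75-min 37 °C, 30-min RT dye loading. Signal: Fluo-8 intracellular calcium dye fluorescence, real-time kinetic reads. Read-out: % inhibition from peak post-agonist over basal fluorescence ratio. Benchmarks: vehicle wells and EC80 agonist wells. Replicates: n of 1.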
An asterisk follows results filed as active; x = no result given. Hits are enriched below; roughly 4.6% of the tested compounds scored in any of these assays.

SMILES	CHO parental Ca	OX1R antag-1	GPR7 antagonist	OX1R antag-2	TAAR1 agonist	TAAR1 antagonist
C=CCNc1nc(-c2cccc(OC)c2O)nc2ccccc12	5	-8	-22	47*	17	26
CCCN1C=CC(=C/C=C(\C#N)C(=O)OCC)C=C1	33*	36	8	73*	x	x
COc1ccc(-c2cc(C(=O)OCC(=O)N3CCOCC3)c3ccccc3n2)cc1	-21	27	x	55*	7	-4
C=Cn1ccnc1CC(O)c1ccc(OC)cc1 (stereo unspecified)	-14	-14	x	9	2	-10
CCCCOC(=O)Cn1c(=O)n(CC(=O)OCCCC)c2ccccc21	-8	-23	-2	31	0	-5
COc1ccc(/C=C(\C#N)c2n[nH]c(Cn3cncn3)n2)cc1	-15	-18	20*	24	0	7
COc1ccccc1NS(=O)(=O)c1cccc(NC(=O)c2cncc(Br)c2)c1	-23	-3	x	17	21	51*
COc1ccc(OCC(=O)Nc2c(C(=O)N3CCN(C)CC3)oc3ccccc23)cc1	-31	-50	-7	13	9	27
CCC1(c2ccc(OC)cc2)NC(=O)N(CC(=O)c2ccc3c(c2)OCCO3)C1=O (stereo unspecified)	-4	-1	x	1	38*	0
COc1ccc(NC(=O)Nc2ccc3c(c2)N(C)C(=O)CS3)cc1Cl	31*	44	-9	46	25	63*
COc1ccc(OC)c(NS(=O)(=O)c2ccc(Br)s2)c1	38*	-3	-1	33	x	x
CN(CC(=O)Nc1ccc(F)c(F)c1)S(=O)(=O)c1cccc2nsnc12	-6	-14	6	63*	4	3
COCCN(C(=O)Cc1cccs1)C(C(=O)NCc1ccc(OC)cc1)c1ccc(C)cc1 (stereo unspecified)	-14	-4	-10	7	14	28
CCOC(=O)c1c(C)[nH]c(C)c1S(=O)(=O)NCc1ccccc1C	2	13	-9	50*	0	-14
CCCCn1c(N)c(N(CCOC)C(=O)C(C)N2C(=O)c3ccccc3C2=O)c(=O)[nH]c1=O (stereo unspecified)	-10	5	x	2	7	4
COc1ccc(-c2csc(NC(=O)CS(=O)(=O)c3ccccc3)n2)cc1	-1	-20	x	15	5	-2
CCCCCCn1c(=O)c(-c2ccccc2)c(O)c2ccccc21	-18	-23	-11	14	-2	-6
Cc1nc(N2CCN(c3ccccc3)CC2)nc2c1C(=O)CCC2	-7	-15	-5	9	11	57*
CCCn1c(N)c(N(CCOC)C(=O)c2cc3c(s2)CCCCC3)c(=O)[nH]c1=O	-10	-10	-4	5	4	-27
CNC(=O)c1cc(Oc2ccc(NC(=O)Nc3ccc(Cl)c(C(F)(F)F)c3)cc2)ccn1	19	39	x	47*	44*	47
OCC[C@@H]1NCc2cc(CO)cc(-c3ccccc3)c21	x	x	x	x	0	8
COc1ccccc1NC(=O)N1CCc2[nH]c3ccc(F)cc3c2C1	-8	-23	0	35	43*	-10
CN1CCN(CCCNC(=O)c2ccc(/C=C3/Sc4ccccc4N(Cc4cccc(Cl)c4)C3=O)cc2)CC1	x	x	-7	x	36	57*
COc1ccc(CN2CCN(C3CCC3)CC2CCO)c(F)c1 (stereo unspecified)	x	x	-7	x	-1	-2
COc1ccc(NC(=O)N(C)C[C@H]2OCc3cn(nn3)CCCC(=O)N([C@@H](C)CO)C[C@@H]2C)cc1	x	x	x	x	3	-18
Cc1ccc(S(=O)(=O)Nc2ccccc2C(=O)Nc2nc(-c3ccc(F)cc3)cs2)cc1	26	52*	18	67*	4	75*
NS(=O)(=O)c1cccc(Nc2nc3ccccc3nc2NS(=O)(=O)c2ccc(Cl)cc2)c1	9	14	x	14	14	-9
O=C(CC1(CC(=O)N2CCOCC2)CCCC1)Nc1ccccc1	-10	-20	x	6	3	7

Compound activity deposited in PubChem by The Scripps Research Institute Molecular Screening Center.
